From ChEMBL document CHEMBL1165965, “Synthesis and structure-activity relationships of 1,2,3,4-tetrahydropyrido[2,3-b]pyrazines as potent and selective inhibitors of the anaplastic lymphoma kinase” (Bioorg Med Chem, 2010)

Tests used:
[1] = target: T1, Cyclin-G-associated kinase (Homo sapiens) (UniProt O14976); experiment: Inhibition of GAK at 1 uM
T1 sequence (whole entry): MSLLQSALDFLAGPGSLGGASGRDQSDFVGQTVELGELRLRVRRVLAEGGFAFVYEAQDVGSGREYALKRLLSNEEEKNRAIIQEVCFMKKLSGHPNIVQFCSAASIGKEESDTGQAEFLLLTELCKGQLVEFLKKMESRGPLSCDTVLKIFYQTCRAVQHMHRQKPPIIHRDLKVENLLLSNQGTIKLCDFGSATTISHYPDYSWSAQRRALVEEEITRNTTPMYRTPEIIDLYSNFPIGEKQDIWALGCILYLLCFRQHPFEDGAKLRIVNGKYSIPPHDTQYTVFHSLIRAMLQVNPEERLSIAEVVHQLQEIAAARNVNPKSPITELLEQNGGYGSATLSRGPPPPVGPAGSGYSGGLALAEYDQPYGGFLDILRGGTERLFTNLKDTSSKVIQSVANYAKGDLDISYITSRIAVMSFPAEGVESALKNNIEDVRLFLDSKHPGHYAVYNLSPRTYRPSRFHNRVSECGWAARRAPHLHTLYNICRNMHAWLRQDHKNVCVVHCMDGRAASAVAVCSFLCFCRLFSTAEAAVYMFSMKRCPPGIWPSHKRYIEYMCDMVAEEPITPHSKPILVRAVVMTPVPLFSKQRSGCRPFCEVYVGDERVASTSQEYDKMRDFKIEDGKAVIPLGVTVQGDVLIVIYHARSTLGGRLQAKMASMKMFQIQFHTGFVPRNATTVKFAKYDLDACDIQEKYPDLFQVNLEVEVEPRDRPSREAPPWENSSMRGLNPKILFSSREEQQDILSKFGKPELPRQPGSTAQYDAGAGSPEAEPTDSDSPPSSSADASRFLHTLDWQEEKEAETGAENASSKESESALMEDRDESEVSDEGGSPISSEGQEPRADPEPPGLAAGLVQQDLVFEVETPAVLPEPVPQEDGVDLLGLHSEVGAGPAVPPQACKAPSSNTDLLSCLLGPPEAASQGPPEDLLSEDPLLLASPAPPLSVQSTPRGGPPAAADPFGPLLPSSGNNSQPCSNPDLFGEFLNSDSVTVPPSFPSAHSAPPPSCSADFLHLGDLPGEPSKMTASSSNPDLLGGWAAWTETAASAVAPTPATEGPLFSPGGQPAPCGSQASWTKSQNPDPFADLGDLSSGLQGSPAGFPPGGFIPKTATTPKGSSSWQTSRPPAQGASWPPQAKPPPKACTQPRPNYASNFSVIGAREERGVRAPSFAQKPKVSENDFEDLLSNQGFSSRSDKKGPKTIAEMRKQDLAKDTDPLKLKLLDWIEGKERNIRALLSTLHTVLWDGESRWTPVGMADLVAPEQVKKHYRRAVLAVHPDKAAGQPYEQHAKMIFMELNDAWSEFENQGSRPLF
Method in brief: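 Single-concentration screen on the Ambit KINOMEscan platform, run against a panel of 250–400 kinases. Per-kinase inhibition was also summarized as S(90), the fraction of kinases inhibited by more than 90%.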

[2] = target: T2, Mitogen-activated protein kinase kinase kinase kinase 2 (Homo sapiens) (UniProt Q12851); experiment: Inhibition of MAP4K2 at 1 uM
T2 sequence (whole entry): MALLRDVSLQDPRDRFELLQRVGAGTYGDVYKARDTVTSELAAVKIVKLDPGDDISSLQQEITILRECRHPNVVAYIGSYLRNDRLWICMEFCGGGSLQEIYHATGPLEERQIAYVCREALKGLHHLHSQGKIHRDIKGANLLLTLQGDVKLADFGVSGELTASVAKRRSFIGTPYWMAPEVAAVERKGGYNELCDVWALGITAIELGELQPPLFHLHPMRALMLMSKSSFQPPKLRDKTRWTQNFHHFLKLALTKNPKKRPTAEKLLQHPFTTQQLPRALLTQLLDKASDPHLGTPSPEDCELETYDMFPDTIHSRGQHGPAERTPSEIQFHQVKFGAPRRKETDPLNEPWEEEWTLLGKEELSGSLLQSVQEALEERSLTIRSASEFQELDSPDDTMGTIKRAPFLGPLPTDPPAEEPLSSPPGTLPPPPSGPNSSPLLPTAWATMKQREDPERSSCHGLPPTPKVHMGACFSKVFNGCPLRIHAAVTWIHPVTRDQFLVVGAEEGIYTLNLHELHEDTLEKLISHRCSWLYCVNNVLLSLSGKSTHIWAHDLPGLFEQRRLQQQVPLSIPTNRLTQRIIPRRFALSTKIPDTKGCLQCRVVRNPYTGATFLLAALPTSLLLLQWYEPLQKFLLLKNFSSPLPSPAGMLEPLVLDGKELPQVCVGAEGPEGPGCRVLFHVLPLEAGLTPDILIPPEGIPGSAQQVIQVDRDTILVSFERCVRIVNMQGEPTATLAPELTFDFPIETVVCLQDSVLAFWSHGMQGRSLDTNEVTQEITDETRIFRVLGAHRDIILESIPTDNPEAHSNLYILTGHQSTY

SMILES | inhibition [1] [%] | inhibition [2] [%]
CN1CCN(c2ccc(-c3cnc4c(c3)N(Cc3cc(F)ccc3F)CCN4)cn2)CC1 | < 50 | 70
CC(=O)N1CCN(c2cc(-c3cnc4c(c3)N(Cc3cc(Cl)ccc3C(F)(F)F)CCN4)ccn2)CC1 | < 50 | < 50
CN1CCN(c2ccc(-c3cnc4c(c3)N(Cc3c(F)ccc(F)c3Cl)CCN4)cn2)CC1 | < 50 | 92
FC(F)(F)c1ccc(Cl)cc1CN1CCNc2ncc(-c3ccnc(N4CCNCC4)c3)cc21 | < 50 | 70
CN1CCN(c2ccc(-c3cnc4c(c3)N(Cc3cc(Cl)ccc3Cl)CCN4)cn2)CC1 | < 50 | < 50
O=C(c1ccc(-c2cnc3c(c2)N(Cc2cc(Cl)ccc2C(F)(F)F)CCN3)cc1)N1CCC(N2CCCC2)CC1 | < 50 | 
O=C(O)c1ccc(-c2cnc3c(c2)N(Cc2cc(Cl)ccc2C(F)(F)F)CCN3)cc1 | 66.5 | 
CN1CCN(c2ccc(-c3cnc4c(c3)N(Cc3cc(Cl)ccc3C(F)(F)F)CCN4)cn2)CC1 | < 50 | < 50
O=C(c1ccc(-c2cnc3c(c2)N(Cc2cc(Cl)ccc2C(F)(F)F)CCN3)cc1)N1CCCCC1 | < 50 | 
COC1CCN(C(=O)c2ccc(-c3cnc4c(c3)N(Cc3cc(Cl)ccc3C(F)(F)F)CCN4)cc2)CC1 | < 50 | 
